Screens: PubChem BioAssay, several laboratories
Shown are actives, neighbours in structure and some others; about 1.6% of the full set was active somewhere.
PfG6PD inh: PfG6PD (Plasmodium falciparum) enzyme inhibition; inhibition, % at 20 µM; PfGluPho enzyme, NADPH resazurin-diaphorase fluorescence; 0.78% of 350,000 active; AID 504690;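 active = inhibition reaching at least a set limit at 20 µM in the primary screen, cut at about 59% in these data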;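 also: 0% = DMSO wells with substrate and 100% = DMSO wells lacking glucose-6-phosphate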
PKA-R2B act: PKA-R2B complex activation | PKA-R2B holoenzyme dissociation, Cy5-IP20 fluorescence polarization; R2B truncated from residue 108, S112A mutant; 0% DMSO only, 100% 113 µM cGMP | 0.079% of 340,000 active | AID 504700 | P22694+P31323 | activation, % at 11.4 µM;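 active = activation above a cutoff set at the mean over all compounds plus 3 SD, cut at about 18% in these data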;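 also: higher means more holoenzyme dissociation and a rise in polarization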
T cell HTS: modulates CD8 T cell binding to vesicles. 2C CD8+ T cell-vesicle binding, flow cytometry; hits give low values. response (vesicle binding), % at 7 µM. 0.068% of 330,000 active. AID 2052;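 active = response, share of CD8 T cells binding vesicles, and their 90th percentile fluorescence all below set limits, cut at about 80% in these data, passing the limit was not always enough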;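 also: values below 100% mean blocked vesicle binding to the CD8+ T cells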
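Assay system: 2C TCR transgenic mouse naive CD8+ T cells, MACS-purified | Read-out: CD8+ gate FL2 mean fluorescence as % of same-row positive control | Signal: High-throughput flow cytometry with anti-B7-1 and anti-CD8 staining | Timing: Binding step 1.5 h, 37 °C, antibody labelling 20 min, ice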
PKA-R1A act: activators of PKA-R1A complex; PKA-R1A dissociation, Cy5-IP20 fluorescence polarization; scaled: DMSO 0%, 113 µM cGMP 100%; activation, % at 11.4 µM; 0.083% of 340,000 active; AID 504707;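 active = percent activation above the mean of all tested compounds plus 3 SD, cut at about 19% in these data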;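 also: higher means more PKAc released from R1A so a rise in polarization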
HKDC1 inhibitor: inhibitors of human hexokinase HKDC1. Q2TB90. recombinant HKDC1, G6PDH/diaphorase resazurin coupled fluorescence. inhibition, % at 20 µM. 0.16% of 340,000 active;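 active = inhibition above about 35% when tested at 20 µM, limit read from the data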;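 also: plate controls were DMSO wells with enzyme for no effect and DMSO wells lacking enzyme for full effect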
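Assay system: recombinant HKDC1 hexokinase; detection: coupled resazurin fluorescence, excitation 525 nm, emission 613 nm; benchmarks: DMSO-plus-enzyme-mix negative control, buffer-substituted positive control; compound dosing: single 20 µM dose; schedule: 90 min at room temperature in dark; also added: glucose plus 1 mM ATP as hexokinase substrates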
ATG4B inhibitor: ATG4B (human) cysteine protease inhibition. Q9Y4P1. ATG4B cleavage of LC3-PLA2, NBD-HPC fluorescence, 1 h. inhibition, % at 8.33 µM. 0.51% of 340,000 active; in the data active = inhibition above about 40%
Target sequence (Q9Y4P1 whole entry, looked up): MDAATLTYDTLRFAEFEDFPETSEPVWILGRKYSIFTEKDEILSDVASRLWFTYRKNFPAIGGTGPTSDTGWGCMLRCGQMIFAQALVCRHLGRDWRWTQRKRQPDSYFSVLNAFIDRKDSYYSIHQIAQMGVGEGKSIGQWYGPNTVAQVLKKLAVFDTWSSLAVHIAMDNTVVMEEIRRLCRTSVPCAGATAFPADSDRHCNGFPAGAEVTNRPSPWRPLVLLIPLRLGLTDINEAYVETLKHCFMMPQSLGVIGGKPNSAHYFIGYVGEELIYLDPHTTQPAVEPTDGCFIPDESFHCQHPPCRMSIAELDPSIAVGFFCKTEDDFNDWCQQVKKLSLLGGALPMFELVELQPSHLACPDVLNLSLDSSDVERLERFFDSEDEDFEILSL
PfG6PD confirm: PfG6PD inhibition, single-dose confirmed; shares compounds with PfG6PD inh; recombinant PfGluPho, NADPH-diaphorase-resazurin fluorescence; inhibition, % at 20 µM; 34% of 2,400 active;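 active = inhibition of at least 50% at 20 µM in any single replicate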;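 also: 0% = DMSO with substrate and 100% = DMSO lacking glucose-6-phosphate substrate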
Diaphorase 10uM: counter-screen for P. falciparum G6PD inhibitors: diaphorase inhibitors, oxidizers. 39% of 820 active. diaphorase-coupled resazurin reduction, fluorescence, NADPH 10 uM. inhibition, % at 20 µM. shares compounds with PfG6PD inh;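 active = average inhibition reaching 50% or more with the compound at 20 µM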;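 also: resorufin red fluorescence formed as diaphorase reduces resazurin using NADPH; 0% = DMSO with enzyme and 100% = DMSO without enzyme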
Diaph ctr 30uM: diaphorase inhibition or oxidation at 30 uM NADPH; inhibition, % at 20 µM; shares compounds with PfG6PD inh; Diaphorase/resazurin coupled assay, resorufin fluorescence; AID 504863; 29% of 820 active;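 active = inhibition averaging 50% or more, tested at 20 µM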;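 also: 0% = DMSO with enzyme and 100% = DMSO wells lacking diaphorase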
Active calls of the source: *; i = inactive; . = no result shown.

SMILES	PfG6PD inh	PKA-R2B act	T cell HTS	PKA-R1A act	HKDC1 inhibitor	ATG4B inhibitor	PfG6PD confirm	others
Cc1cc(C)c2c(=O)n(CC(=O)Nc3cccc(Cl)c3C)sc2n1	106*	-9	40	0	-1	0	85*	Diaphorase 10uM=-13;Diaph ctr 30uM=-4
CC(C)n1cc(CNC(=O)C2CCC(=O)N(Cc3ccccc3F)C2)cn1 (stereo not drawn)	-4	-7	195	8	3	8	.
Cc1ccc2nc(N/N=C/c3ccco3)cc(C)c2c1	64*	-4	332	4	1	13	28
Oc1ccc(C=NNc2ccccn2)c(O)c1	61*	-11	.	2	14	-4	45
COc1ccc2[nH]c(=O)c(CNc3cccc(C)c3)cc2c1	69*	-1	223	-2	20	3	-2
CCOC(=O)c1ccc(N=c2ssnc2Cl)cc1	88*	-2	.	-13	-8	-10	30
O=C(CN1C(=O)c2ccccc2C1=O)NCCc1c[nH]c2ccc(Cl)cc12	-18	-10	156	4	15	-5	.
N#CC1=C2SCN(Cc3ccccc3)CN2C(=O)CC1c1cccs1 (stereo not drawn)	71*	-5	238	-8	10	-8	7
O=C(CSc1nnc2c(n1)[nH]c1ccccc12)Nc1ccc2c(c1)OCO2	64*	2	336	-1	-5	-2	0
CN(CC(=O)Nc1cccc(S(=O)(=O)N2CCOCC2)c1)CC(=O)Nc1ccc(Cl)c(C(F)(F)F)c1	13	-2	202	0	0	-14	.
Cc1cc(C(=O)COc2cccc(-n3cnnn3)c2)c(C)n1-c1ccccc1	74*	0	440	-15	-3	-2	26
CC1(OC(=O)CCc2ccccc2)C(=O)C=C2C=C(c3ccc(C#N)cc3)N(C(CO)CO)C=C2C1=O (stereo not drawn)	65*	-5	206	3	22	-9	23
CSc1ccccc1C(=O)N(CC1CCCO1)c1c(N)n(Cc2ccccc2)c(=O)[nH]c1=O (stereo not drawn)	-2	-12	498	-8	-2	1	.
COC(=O)C(OC(=O)c1ccccc1)C(C)Br (stereo not drawn)	-7	-1	275	6	-3	5	.
CC(=NNC(=S)N(Cc1ccccn1)Cc1ccccn1)c1cnccn1	20	12	.	-10	-38	0	.
CCCN1CCC(=O)NC1=S	-11	-1	.	-1	-3	-1	.
COc1ccc(NC(=O)CN2C(=O)C3CC=CCC3C2=O)cc1Cl (stereo not drawn)	12	-3	.	7	.	.	.
COc1ccc(NC(=O)CC2C(=O)N(C)C(=S)N2Cc2ccc3c(c2)OCO3)cc1 (stereo not drawn)	12	-2	385	-11	0	-6	.
CC(C)c1ccccc1OCCNC(=S)NC(=O)c1cccnc1	67*	-13	280	-6	1	-4	21
COc1ccc(NC(=O)c2ccc(-c3ccccc3Cl)o2)cc1	65*	-7	505	-11	5	-3	13
Cc1ccc(C)c(OCCNc2ncccc2[N+](=O)[O-])c1	2	7	261	4	-1	4	.
Cc1ccc(NC(=O)CSc2nc3ccccc3nc2N2CCCC2)cc1	26	0	399	-2	2	-7	.
Cc1ccc(C(=O)Nc2ncc([N+](=O)[O-])s2)cc1	99*	5	180	-4	10	9	85*	Diaphorase 10uM=76*;Diaph ctr 30uM=63*
O=C1CC(N2CCCCCC2)C(=O)N1c1ccc2c(c1)OCO2 (stereo not drawn)	7	9	212	4	-13	-5	.
